According to ChEMBL document CHEMBL1138564, “Microwave-induced synthesis and anti-microbial activities of 7,10,11,12-tetrahydrobenzo[c]acridin-8(9H)-one derivatives” (2009):
Converted amounts (≈) assume the structure as drawn. The source made the active and inactive calls. The rule behind the calls is not given here.

Legend:
Staphylococcus [1] = assay: Antimicrobial activity against Staphylococcus albus NCIM 2178 at 1000 ug/disk after 24 hrs by disk diffusion method; assay type: functional; conditions: for zone of inhibition at 1000 µg/disc: NCIM 2178, 24 h, read-out: DIZ
Outline: (§1)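 Disc diffusion. 100 µl of bacterial suspension at 10⁸ CFU/ml was spread on Mueller–Hinton agar. Discs loaded with test compound dissolved in DMSO were placed on the lawn, with a DMSO-only disc as negative control. Plates were incubated at 37 °C for 24 h, and the inhibition zone diameter was measured.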

Aspergillus niger [2] = assay: Antimicrobial activity against Aspergillus niger NCIM 1196 at 500 ug/disk after 72 hrs by disk diffusion method
Penicillium chrysogenum [3] = assay: Antimicrobial activity against Penicillium chrysogenum NCIM 707 after 72 hrs by serial dilution method; assay type: functional; conditions: NCIM 707, 72 h
Outline: (§2)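 MIC by broth dilution in Sabouraud's dextrose broth, only for fungi sensitive in disc diffusion. Two-fold serial dilutions of compounds are made in 1 ml broth per tube, range 3.9 to 1000. Inoculated tubes are incubated at 27 °C for 72 h.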

Salmonella typhimurium [4] = assay: Antimicrobial activity against Salmonella Typhimurium NCIM 2501 at 1000 ug/disk after 24 hrs by disk diffusion method; assay type: functional; conditions: for diameter of the inhibition zone (DIZ): Salmonella enterica subsp. enterica serovar Typhimurium; for zone of inhibition at 1000 µg/disc: Salmonella enterica, NCIM 2501, 24 h, read-out: DIZ; outline: as §1
Escherichia coli = assay: Antimicrobial activity against Escherichia coli NCIM 2065 at 1000 ug/disk after 24 hrs by disk diffusion method; assay type: functional; conditions: NCIM 2065, 24 h, read-out: DIZ
Outline: (§3)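 Disc diffusion on Mueller–Hinton agar. 100 µl of bacterial suspension at 10⁸ CFU/ml is spread on the plate. Discs carry test compounds at two loadings, dissolved in DMSO; DMSO alone serves as negative control. Ofloxacin disc is the positive reference. Plates are incubated at 37 °C for 24 h, and the inhibition zone diameter is measured.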

Aspergillus niger [5] = assay: Antimicrobial activity against Aspergillus niger NCIM 902 at 1000 ug/disk after 72 hrs by disk diffusion method; assay type: functional; conditions: NCIM 1196, 72 h, in the assay text read “NCIM 1196” for “NCIM 902”, read-out: DIZ
Outline: (§4)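 Disc diffusion on Sabouraud's dextrose agar. 100 µl of fungal suspension at 10⁶ CFU/ml is spread on the plate. Discs carry test compounds at two loadings in DMSO; DMSO alone is the negative control. Clotrimazole disc is the positive reference. Plates are incubated at 27 °C for 72 h, and the zone of inhibition diameter is measured.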

Aspergillus parasiticus = assay: Antimicrobial activity against Aspergillus parasiticus NCIM 904 at 500 ug/disk after 72 hrs by disk diffusion method; assay type: functional; conditions: NCIM 904, 72 h, read-out: DIZ; outline: as §4
Aspergillus niger [6] = assay: Antimicrobial activity against Aspergillus niger NCIM 902 after 72 hrs by serial dilution method; assay type: functional; conditions: NCIM 1196, 72 h, in the assay text read “NCIM 1196” for “NCIM 902”; outline: as §2
Penicillium chrysogenum [7] = assay: Antimicrobial activity against Penicillium chrysogenum NCIM 707 at 1000 ug/disk after 72 hrs by disk diffusion method; assay type: functional; conditions: for zone of inhibition at 1000 µg/disc: NCIM 707, 72 h, read-out: DIZ; outline: as §4
Aspergillus flavus = assay: Antimicrobial activity against Aspergillus flavus NCIM 902 at 500 ug/disk after 72 hrs by disk diffusion method; assay type: functional; conditions: NCIM 902, 72 h, read-out: DIZ; outline: as §4
Bacillus subtilis = assay: Antimicrobial activity against Bacillus subtilis NCIM 2063 at 500 ug/disk after 24 hrs by disk diffusion method; assay type: functional; conditions: for zone of inhibition at 500 µg/disc: NCIM 2063, 24 h, read-out: DIZ; outline: as §3
Aspergillus fumigatus = assay: Antimicrobial activity against Aspergillus fumigatus NCIM 902 after 72 hrs by serial dilution method; assay type: functional; conditions: NCIM 902, 72 h; outline: as §2
Bacillus cereus = assay: Antimicrobial activity against Bacillus cereus NCIM 2155 after 24 hrs by serial dilution method; assay type: functional; conditions: NCIM 2155, 24 h
Outline: (§5)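 Broth dilution MIC in nutrient broth, run only for organisms found sensitive in disc diffusion. Compounds are two-fold serially diluted in 1 ml sterile broth per tube, spanning 3.9 to 1000. Inoculated tubes are incubated at 37 °C for 24 h.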

Lipomyces lipofer [8] = assay: Antimicrobial activity against Lipomyces lipofer NCIM 3252 at 1000 ug/disk after 72 hrs by disk diffusion method; assay type: functional; conditions: for zone of inhibition at 1000 µg/disc: NCIM 3252, 72 h, read-out: DIZ; outline: as §4
Aspergillus niger [9] = assay: Antimicrobial activity against Aspergillus niger NCIM 1196 at 1000 ug/disk after 72 hrs by disk diffusion method
Salmonella typhimurium [10] = assay: Antimicrobial activity against Salmonella Typhimurium NCIM 2501 after 24 hrs by serial dilution method; assay type: functional, Salmonella enterica subsp. enterica serovar Typhimurium; conditions: Salmonella enterica, NCIM 2501, 24 h
Klebsiella aerogenes = assay: Antimicrobial activity against Klebsiella aerogenes NCIM 2239 after 24 hrs by serial dilution method; assay type: functional; conditions: NCIM 2239, 24 h; outline: as §5
Proteus vulgaris = assay: Antimicrobial activity against Proteus vulgaris NCIM 2027 after 24 hrs by serial dilution method; assay type: functional; conditions: NCIM 2027, 24 h; outline: as §5
[11] = system: Rhodococcus corynebacterioides; assay: Antimicrobial activity against Corynebacterium rubrum NCIM 2252 after 24 hrs by serial dilution method; assay type: functional; conditions: Rhodococcoides corynebacterioides, NCIM 2252, 24 h; outline: as §5
Pseudomonas aeruginosa = assay: Antimicrobial activity against Pseudomonas aeruginosa NCIM 2200 after 24 hrs by serial dilution method; assay type: functional; conditions: NCIM 2200, 24 h; outline: as §5
Staphylococcus [12] = assay: Antimicrobial activity against Staphylococcus albus NCIM 2178 after 24 hrs by serial dilution method; assay type: functional; conditions: NCIM 2178, 24 h
Aliivibrio fischeri = assay: Antimicrobial activity against Vibrio fischeri NCIM 2154 after 24 hrs by serial dilution method; assay type: functional; conditions: NCIM 2154, 24 h
Lipomyces lipofer [13] = assay: Antimicrobial activity against Lipomyces lipofer NCIM 3252 after 72 hrs by serial dilution method; assay type: functional; conditions: NCIM 3252, 72 h; outline: as §2
Aspergillus niger [14] = assay: Antimicrobial activity against Aspergillus niger NCIM 902 at 500 ug/disk after 72 hrs by disk diffusion method; assay type: functional; conditions: NCIM 1196, 72 h, in the assay text read “NCIM 1196” for “NCIM 902”, read-out: DIZ; outline: as §4

MIC (Penicillium chrysogenum [3])	MIC (Aspergillus fumigatus)	MIC (Bacillus cereus)	MIC (Salmonella typhimurium [10])	MIC (Klebsiella aerogenes)	MIC [11]	MIC (Lipomyces lipofer [13])	Compound	diameter of the inhibition zone (DIZ) (Staphylococcus [1])	diameter of the inhibition zone (DIZ) (Aspergillus niger [2])	diameter of the inhibition zone (DIZ) (Salmonella typhimurium [4])	zone of inhibition at 1000 µg/disc (Escherichia coli)	zone of inhibition at 500 µg/disc (Aspergillus parasiticus)	zone of inhibition at 500 µg/disc (Aspergillus flavus)	zone of inhibition at 500 µg/disc (Bacillus subtilis)	diameter of the inhibition zone (DIZ) (Lipomyces lipofer [8])	diameter of the inhibition zone (DIZ) (Aspergillus niger [9])	zone of inhibition at 1000 µg/disc (Salmonella typhimurium [4])	diameter of the inhibition zone (DIZ) (Penicillium chrysogenum [7])	MIC (Aliivibrio fischeri)	zone of inhibition at 1000 µg/disc (Lipomyces lipofer [8])	also measured
–	125 mg/L (≈ 337 µM)	62.5 mg/L (≈ 169 µM)	62.5 mg/L (≈ 169 µM)	125 mg/L (≈ 337 µM)	125 mg/L (≈ 337 µM)	62.5 mg/L (≈ 169 µM)	O=C1CCCC2=C1C(c1cccc([N+](=O)[O-])c1)c1ccc3ccccc3c1N2 (stereo not drawn)	–	–	–	12 mm	11 mm	8 mm	10 mm	–	–	10 mm	inactive	125 mg/L (≈ 337 µM)	10 mm	zone of inhibition at 1000 µg/disc (Staphylococcus [1]): 11 mm; zone of inhibition at 1000 µg/disc (Aspergillus niger [5]): 7 mm; MIC (Proteus vulgaris): 125 mg/L (≈ 337 µM); MIC (Aspergillus niger [6]): 125 mg/L (≈ 337 µM); zone of inhibition at 500 µg/disc (Aspergillus niger [14]): 7 mm; MIC (Staphylococcus [12]): 62.5 mg/L (≈ 169 µM)
62.5 mg/L (≈ 157 µM)	62.5 mg/L (≈ 157 µM)	15.6 mg/L (≈ 39.2 µM)	15.6 mg/L (≈ 39.2 µM)	31.2 mg/L (≈ 78.3 µM)	125 mg/L (≈ 314 µM)	62.5 mg/L (≈ 157 µM)	CC1(C)CC(=O)C2=C(C1)Nc1c(ccc3ccccc13)C2c1cccc([N+](=O)[O-])c1 (stereo not drawn)	–	inactive	–	15 mm	10 mm	9 mm	9 mm	–	inactive	13 mm	–	62.5 mg/L (≈ 157 µM)	11 mm	zone of inhibition at 1000 µg/disc (Staphylococcus [1]): 9 mm; MIC (Proteus vulgaris): 125 mg/L (≈ 314 µM); MIC (Pseudomonas aeruginosa): 125 mg/L (≈ 314 µM); MIC (Staphylococcus [12]): 125 mg/L (≈ 314 µM); zone of inhibition at 1000 µg/disc (Penicillium chrysogenum [7]): 11 mm
62.5 mg/L (≈ 161 µM)	62.5 mg/L (≈ 161 µM)	62.5 mg/L (≈ 161 µM)	62.5 mg/L (≈ 161 µM)	125 mg/L (≈ 322 µM)	125 mg/L (≈ 322 µM)	125 mg/L (≈ 322 µM)	CC1(C)CC(=O)C2=C(C1)Nc1c(ccc3ccccc13)C2c1cccc(Cl)c1 (stereo not drawn)	inactive	inactive	–	8 mm	11 mm	9 mm	–	–	inactive	10 mm	–	125 mg/L (≈ 322 µM)	8 mm	zone of inhibition at 1000 µg/disc (Penicillium chrysogenum [7]): 10 mm; diameter of the inhibition zone (DIZ) (Bacillus subtilis): inactive
–	62.5 mg/L (≈ 174 µM)	–	–	–	125 mg/L (≈ 347 µM)	–	O=C1CCCC2=C1C(c1ccccc1Cl)c1ccc3ccccc3c1N2 (stereo not drawn)	inactive	inactive	inactive	8 mm	8 mm	7 mm	7 mm	inactive	inactive	–	inactive	125 mg/L (≈ 347 µM)	–	–

More lines, now with the values behind:

Compound	MIC (Penicillium chrysogenum [3])	MIC (Aspergillus fumigatus)	MIC (Bacillus cereus)	MIC (Salmonella typhimurium [10])	MIC (Klebsiella aerogenes)	MIC [11]	MIC (Lipomyces lipofer [13])	diameter of the inhibition zone (DIZ) (Staphylococcus [1])	diameter of the inhibition zone (DIZ) (Aspergillus niger [2])	diameter of the inhibition zone (DIZ) (Salmonella typhimurium [4])	zone of inhibition at 1000 µg/disc (Escherichia coli)	zone of inhibition at 500 µg/disc (Aspergillus parasiticus)	zone of inhibition at 500 µg/disc (Aspergillus flavus)	zone of inhibition at 500 µg/disc (Bacillus subtilis)	diameter of the inhibition zone (DIZ) (Lipomyces lipofer [8])	diameter of the inhibition zone (DIZ) (Aspergillus niger [9])	zone of inhibition at 1000 µg/disc (Salmonella typhimurium [4])	diameter of the inhibition zone (DIZ) (Penicillium chrysogenum [7])	MIC (Aliivibrio fischeri)	zone of inhibition at 1000 µg/disc (Lipomyces lipofer [8])	also measured
O=C1CCCC2=C1C(c1ccccc1O)c1ccc3ccccc3c1N2 (stereo not drawn)	125 mg/L (≈ 366 µM)	62.5 mg/L (≈ 183 µM)	125 mg/L (≈ 366 µM)	–	–	–	–	inactive	inactive	inactive	9 mm	9 mm	8 mm	8 mm	inactive	–	–	–	–	–	zone of inhibition at 1000 µg/disc (Aspergillus niger [5]): 9 mm; MIC (Aspergillus niger [6]): 125 mg/L (≈ 366 µM); zone of inhibition at 1000 µg/disc (Penicillium chrysogenum [7]): 9 mm
CC1(C)CC(=O)C2=C(C1)Nc1c(ccc3ccccc13)C2c1ccc(Cl)cc1 (stereo not drawn)	–	125 mg/L (≈ 322 µM)	15.6 mg/L (≈ 40.2 µM)	31.2 mg/L (≈ 80.4 µM)	62.5 mg/L (≈ 161 µM)	62.5 mg/L (≈ 161 µM)	–	–	inactive	–	9 mm	12 mm	7 mm	8 mm	inactive	inactive	11 mm	inactive	62.5 mg/L (≈ 161 µM)	–	zone of inhibition at 1000 µg/disc (Staphylococcus [1]): 9 mm; MIC (Proteus vulgaris): 62.5 mg/L (≈ 161 µM); MIC (Pseudomonas aeruginosa): 62.5 mg/L (≈ 161 µM); MIC (Staphylococcus [12]): 125 mg/L (≈ 322 µM)
CC1(C)CC(=O)C2=C(C1)Nc1c(ccc3ccccc13)C2c1ccccc1Cl (stereo not drawn)	–	125 mg/L (≈ 322 µM)	31.2 mg/L (≈ 80.4 µM)	31.2 mg/L (≈ 80.4 µM)	125 mg/L (≈ 322 µM)	–	125 mg/L (≈ 322 µM)	inactive	inactive	–	8 mm	8 mm	8 mm	7 mm	–	inactive	13 mm	inactive	62.5 mg/L (≈ 161 µM)	10 mm	–
CC1(C)CC(=O)C2=C(C1)Nc1c(ccc3ccccc13)C2c1ccccc1O (stereo not drawn)	–	–	62.5 mg/L (≈ 169 µM)	31.2 mg/L (≈ 84.4 µM)	62.5 mg/L (≈ 169 µM)	–	–	inactive	inactive	–	8 mm	10 mm	9 mm	–	inactive	inactive	11 mm	inactive	125 mg/L (≈ 338 µM)	–	diameter of the inhibition zone (DIZ) (Bacillus subtilis): inactive
O=C1CCCC2=C1C(c1cccc(Cl)c1)c1ccc3ccccc3c1N2 (stereo not drawn)	–	31.2 mg/L (≈ 86.7 µM)	–	–	125 mg/L (≈ 347 µM)	125 mg/L (≈ 347 µM)	–	inactive	inactive	inactive	9 mm	12 mm	9 mm	8 mm	inactive	inactive	–	inactive	62.5 mg/L (≈ 174 µM)	–	–
CC1(C)CC(=O)C2=C(C1)Nc1c(ccc3ccccc13)C2c1ccccc1 (stereo not drawn)	–	62.5 mg/L (≈ 177 µM)	31.2 mg/L (≈ 88.3 µM)	62.5 mg/L (≈ 177 µM)	–	–	–	inactive	inactive	–	10 mm	7 mm	9 mm	8 mm	inactive	inactive	10 mm	inactive	125 mg/L (≈ 354 µM)	–	–
